Assay results published in ChEMBL document CHEMBL1123282, “Antiinflammatory activity of substituted 6-hydroxypyrimido[2,1-f]purine-2,4,8(1H,3H,9H)-triones. Atypical nonsteroidal antiinflammatory agents” (J Med Chem, 1986).

Experiments:
Rattus norvegicus = experiment: compound was tested for antiinflammatory activity against collagen II arthritis in rats, activity% inhibition in injected paw edema; assay type: functional
Outline: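 Arthritis induced in rats by injection of bovine articular cartilage type II collagen (dissolved in 0.01 M AcOH, dialysed against saline) mixed 1:1 with incomplete Freund's adjuvant. Paw inflammation checked weekly for 7 weeks. Inhibition = [Δpaw vol(collagen) − Δpaw vol(collagen + drug)]/[Δpaw vol(collagen) − Δpaw vol(ICFA control)] × 100. Bone damage scored by lateral-projection radiography; p ≤ 0.05 by Student's t-test.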

[1] = Plasma level data at a dose of 36 mg/kg, po after 0.25 hr; assay type: ADME, organism-based; parameters: dose 36 mg/kg, route oral; settings: read-out: Plasma level
Outline: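 Male Lewis rats get a single iv or oral dose of the sodium salt, suspended in 0.4% (w/v) methyl cellulose. Plasma drug levels are measured by HPLC at the timed points and given as mean ± SD, n = 3.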

concentration at 0.25 h [1] [ng/mL] | SMILES | Inhibition (Rattus norvegicus) [%]
 | CC(C)=CCc1c(O)n(Cc2ccccc2)c2nc3c(c(=O)n(C)c(=O)n3C)n2c1=O | 0
20000 | CCCc1c(O)n(Cc2ccc(F)cc2)c2nc3c(c(=O)n(C)c(=O)n3C)n2c1=O | 
